Broadly, the pIC50 is −log10 of the IC50, conventionally taken in molar units. Read a high pIC50 as a small IC50. As a reminder, the clearance is the volume of plasma or blood freed of the substance per unit of time. The low end stands for inefficient removal, the high end for efficient removal. In general, bioavailability refers to dose-corrected exposure relative to a reference, in per cent. The half-life is how long it takes for the measured level to halve.

The target in data set [1] is T1, Tyrosine-protein kinase JAK3 (Homo sapiens, UniProt P52333).
T1 sequence (P52333 whole entry): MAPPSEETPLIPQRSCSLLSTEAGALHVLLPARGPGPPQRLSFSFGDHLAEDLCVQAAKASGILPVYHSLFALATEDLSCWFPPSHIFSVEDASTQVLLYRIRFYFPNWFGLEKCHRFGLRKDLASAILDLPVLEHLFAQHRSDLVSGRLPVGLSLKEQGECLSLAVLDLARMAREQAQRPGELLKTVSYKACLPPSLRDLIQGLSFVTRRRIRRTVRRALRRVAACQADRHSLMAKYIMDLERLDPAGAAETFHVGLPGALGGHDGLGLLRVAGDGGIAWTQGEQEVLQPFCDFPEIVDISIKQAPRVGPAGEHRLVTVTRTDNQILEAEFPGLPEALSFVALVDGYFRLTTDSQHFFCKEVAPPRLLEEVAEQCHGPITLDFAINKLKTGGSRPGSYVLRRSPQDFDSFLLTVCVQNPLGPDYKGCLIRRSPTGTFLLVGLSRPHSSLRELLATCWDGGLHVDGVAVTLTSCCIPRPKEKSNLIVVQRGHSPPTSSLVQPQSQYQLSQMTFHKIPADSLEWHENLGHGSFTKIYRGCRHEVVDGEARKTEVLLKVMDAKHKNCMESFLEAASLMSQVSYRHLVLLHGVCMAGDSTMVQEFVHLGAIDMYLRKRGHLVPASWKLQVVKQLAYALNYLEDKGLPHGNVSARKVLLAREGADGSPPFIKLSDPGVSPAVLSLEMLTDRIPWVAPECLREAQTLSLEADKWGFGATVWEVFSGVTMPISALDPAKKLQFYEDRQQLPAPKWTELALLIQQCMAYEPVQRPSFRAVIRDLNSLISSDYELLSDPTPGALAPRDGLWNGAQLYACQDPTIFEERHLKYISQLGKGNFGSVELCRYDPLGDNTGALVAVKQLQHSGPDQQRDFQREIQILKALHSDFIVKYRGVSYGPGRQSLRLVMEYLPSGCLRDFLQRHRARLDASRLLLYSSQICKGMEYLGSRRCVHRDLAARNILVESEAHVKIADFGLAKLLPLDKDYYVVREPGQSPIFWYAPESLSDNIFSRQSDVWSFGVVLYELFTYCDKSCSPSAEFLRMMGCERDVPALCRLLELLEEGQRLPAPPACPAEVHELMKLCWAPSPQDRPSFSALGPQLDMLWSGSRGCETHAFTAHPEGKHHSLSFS
The data set can be described thus: Inhibition of JAK3 (unknown origin) using 16 uM of ATP and Tyr6 peptide by Z'-LYTE kinase assay.

The target of data set [2] is T2, Tyrosine-protein kinase JAK1 (Homo sapiens, UniProt P23458). The data set is described as follows: Inhibition of JAK1 (unknown origin) using 87 uM of ATP and Tyr6 peptide by Z'-LYTE kinase assay.
Data set [3] deals with T3, Non-receptor tyrosine-protein kinase TYK2 (Homo sapiens, UniProt P29597). The data set is described as follows: Inhibition of Tyk2 (unknown origin) using 25 uM of ATP and Tyr3 peptide by Z'-LYTE kinase assay.
For data set [4], the target named is T4, Tyrosine-protein kinase JAK2 (Homo sapiens, UniProt O60674). The data set can be described thus: Inhibition of JAK2 (unknown origin) using 35 uM of ATP and Tyr6 peptide by Z'-LYTE kinase assay.
Data set [5] is filed under the species Homo sapiens. The data set is described as follows: Selectivity ratio of IC50 for JAK2 (unknown origin) using 35 uM of ATP and Tyr6 peptide to IC50 for JAK1 (unknown origin) using 87 uM of ATP and Tyr6 peptide. In a few lines: (§1)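 JAK1 selectivity taken as IC50 against JAK2 or JAK3 divided by IC50 against JAK1. […] IC50s are means ± SD of three independent experiments.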

The species named for data set [6] is Homo sapiens. The data set is described as follows: Selectivity ratio of IC50 for JAK3 (unknown origin) using 16 uM of ATP and Tyr6 peptide to IC50 for JAK1 (unknown origin) using 87 uM of ATP and Tyr6 peptide. In a few lines:
as §1

Data set [7] addresses T4, Tyrosine-protein kinase JAK2. The data set is described as follows: Inhibition of JAK2 (unknown origin).
Data set [8] has the same target. The data set can be described thus: Inhibition of JAK2 in human A431 cells assessed as erythropoietin-induced STAT5 phosphorylation at 0.001 to 10 uM after 2 hrs by ELISA. Type of data set: cell-based. As to conditions: A-431. For orientation: In an ELISA, binding on a coated surface is turned into a signal by an enzyme label.
In data set [9] the target is T3, Non-receptor tyrosine-protein kinase TYK2. The data set can be described thus: Inhibition of Tyk2 (unknown origin) using 1 mM of ATP and Tyr3 peptide by Z'-LYTE kinase assay.
Data set [10] deals with T2, Tyrosine-protein kinase JAK1. The data set can be described thus: Inhibition of JAK1 (unknown origin) using 1 mM of ATP and Tyr6 peptide by Z'-LYTE kinase assay.
A short description of data set [11]: Plasma clearance in Sprague-Dawley rat at 5 mg/kg, iv. It is filed as ADME, organism-based. In a few lines:
(§2)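 Rats dosed intravenously. Steady-state volume of distribution, systemic plasma clearance and plasma half-life derived from plasma concentration data.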

Data set [12] is described as follows: Oral bioavailability in Sprague-Dawley rat at 10 mg/kg. It is filed as ADME, organism-based. As to conditions: in vivo.
Data set [13] concerns the target T2, Tyrosine-protein kinase JAK1. As to conditions: A-431, 0.001 to 10 uM.
For data set [14], the target named is T4, Tyrosine-protein kinase JAK2. The data set can be described thus: Inhibition of JAK2 (unknown origin) using 1 mM of ATP and Tyr6 peptide by Z'-LYTE kinase assay.
Data set [15] is described as follows: Half life in Sprague-Dawley rat at 5 mg/kg, iv. It is filed as ADME, organism-based. As to conditions: in vivo. In a few lines:
as §2

Data set [16] can be described thus: Volume of distribution at steady state in Sprague-Dawley rat at 5 mg/kg, iv. As to conditions: in vivo, read-out: Vdss. Type of data set: ADME, organism-based. In a few lines: as §2
The nature of data set [17]: Permeability of the compound by PAMPA. It is filed as physicochemical. The settings on record: read-out: permeability. (The PAMPA barrier holds no transporters, so it reflects passive diffusion.)
The target of data set [18] is T1, Tyrosine-protein kinase JAK3. The data set can be described thus: Inhibition of JAK3 (unknown origin) using 1 mM of ATP and Tyr6 peptide by Z'-LYTE kinase assay.
The species entered for data set [19] is Homo sapiens. The data set can be described thus: Selectivity ratio of IC50 for JAK2 (unknown origin) to IC50 for JAK1 (unknown origin) by cell based assay.

Structures are written as SMILES. pIC50: −log10 of the molar value. Activity calls are given as the source filed them. The rule behind the calls is not given here.

T4 sequence (O60674 whole entry): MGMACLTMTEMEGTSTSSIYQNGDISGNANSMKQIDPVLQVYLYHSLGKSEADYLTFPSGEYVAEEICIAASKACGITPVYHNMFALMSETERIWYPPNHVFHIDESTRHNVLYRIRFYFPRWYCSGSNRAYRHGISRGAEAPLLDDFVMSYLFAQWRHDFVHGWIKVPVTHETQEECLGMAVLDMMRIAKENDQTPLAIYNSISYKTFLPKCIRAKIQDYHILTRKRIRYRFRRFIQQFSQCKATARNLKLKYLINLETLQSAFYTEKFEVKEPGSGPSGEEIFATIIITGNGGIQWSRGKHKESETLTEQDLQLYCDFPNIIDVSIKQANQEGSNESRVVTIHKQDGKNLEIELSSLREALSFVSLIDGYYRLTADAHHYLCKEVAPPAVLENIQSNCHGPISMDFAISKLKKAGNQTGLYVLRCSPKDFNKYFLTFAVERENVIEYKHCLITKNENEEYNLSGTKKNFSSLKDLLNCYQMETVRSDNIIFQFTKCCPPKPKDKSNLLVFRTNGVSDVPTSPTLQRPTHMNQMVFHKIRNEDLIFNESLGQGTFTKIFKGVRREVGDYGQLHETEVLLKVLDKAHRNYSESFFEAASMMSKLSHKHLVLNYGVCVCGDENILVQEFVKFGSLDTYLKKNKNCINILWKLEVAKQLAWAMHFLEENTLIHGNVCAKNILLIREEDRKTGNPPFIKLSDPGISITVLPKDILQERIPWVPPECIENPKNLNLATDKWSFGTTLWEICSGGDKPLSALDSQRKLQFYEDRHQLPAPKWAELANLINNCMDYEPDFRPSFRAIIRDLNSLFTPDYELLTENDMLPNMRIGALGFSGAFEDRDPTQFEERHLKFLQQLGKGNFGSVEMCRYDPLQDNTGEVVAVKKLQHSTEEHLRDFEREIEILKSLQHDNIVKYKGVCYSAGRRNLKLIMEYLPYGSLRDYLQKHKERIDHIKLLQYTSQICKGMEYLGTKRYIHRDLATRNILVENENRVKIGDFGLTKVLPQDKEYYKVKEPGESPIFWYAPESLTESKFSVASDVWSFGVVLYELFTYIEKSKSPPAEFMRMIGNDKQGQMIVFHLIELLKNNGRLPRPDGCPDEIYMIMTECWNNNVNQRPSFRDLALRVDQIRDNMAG
T2 sequence (P23458 whole entry): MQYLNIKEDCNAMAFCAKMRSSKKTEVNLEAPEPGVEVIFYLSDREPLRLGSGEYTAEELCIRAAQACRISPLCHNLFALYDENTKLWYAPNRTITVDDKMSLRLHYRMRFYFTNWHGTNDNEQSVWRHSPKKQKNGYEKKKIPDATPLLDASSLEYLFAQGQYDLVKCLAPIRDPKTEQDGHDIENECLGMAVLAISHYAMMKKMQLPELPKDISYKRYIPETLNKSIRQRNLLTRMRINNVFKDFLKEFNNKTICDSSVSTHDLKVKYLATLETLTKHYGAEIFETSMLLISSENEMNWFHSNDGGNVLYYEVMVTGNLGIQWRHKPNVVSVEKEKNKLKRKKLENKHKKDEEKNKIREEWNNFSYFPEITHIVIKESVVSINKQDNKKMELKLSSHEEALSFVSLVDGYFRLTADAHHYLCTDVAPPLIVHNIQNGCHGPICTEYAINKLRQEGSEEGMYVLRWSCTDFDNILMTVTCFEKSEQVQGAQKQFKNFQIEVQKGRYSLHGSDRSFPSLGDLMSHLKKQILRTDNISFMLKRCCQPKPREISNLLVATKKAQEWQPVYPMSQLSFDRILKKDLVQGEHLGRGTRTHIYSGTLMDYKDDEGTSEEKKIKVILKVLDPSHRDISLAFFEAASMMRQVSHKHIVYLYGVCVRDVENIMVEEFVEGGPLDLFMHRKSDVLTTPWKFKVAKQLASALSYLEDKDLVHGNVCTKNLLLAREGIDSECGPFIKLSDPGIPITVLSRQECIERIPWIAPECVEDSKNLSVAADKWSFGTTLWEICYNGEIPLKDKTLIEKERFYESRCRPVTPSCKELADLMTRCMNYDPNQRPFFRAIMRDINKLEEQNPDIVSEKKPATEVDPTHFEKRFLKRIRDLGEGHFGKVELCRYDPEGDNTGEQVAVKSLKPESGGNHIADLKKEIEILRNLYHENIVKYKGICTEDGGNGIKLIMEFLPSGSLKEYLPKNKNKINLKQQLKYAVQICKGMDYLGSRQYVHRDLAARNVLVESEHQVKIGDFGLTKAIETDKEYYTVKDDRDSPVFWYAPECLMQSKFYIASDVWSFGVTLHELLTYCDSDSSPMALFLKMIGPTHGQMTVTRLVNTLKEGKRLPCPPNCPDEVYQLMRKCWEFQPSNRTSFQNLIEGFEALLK
T3 sequence (P29597 whole entry): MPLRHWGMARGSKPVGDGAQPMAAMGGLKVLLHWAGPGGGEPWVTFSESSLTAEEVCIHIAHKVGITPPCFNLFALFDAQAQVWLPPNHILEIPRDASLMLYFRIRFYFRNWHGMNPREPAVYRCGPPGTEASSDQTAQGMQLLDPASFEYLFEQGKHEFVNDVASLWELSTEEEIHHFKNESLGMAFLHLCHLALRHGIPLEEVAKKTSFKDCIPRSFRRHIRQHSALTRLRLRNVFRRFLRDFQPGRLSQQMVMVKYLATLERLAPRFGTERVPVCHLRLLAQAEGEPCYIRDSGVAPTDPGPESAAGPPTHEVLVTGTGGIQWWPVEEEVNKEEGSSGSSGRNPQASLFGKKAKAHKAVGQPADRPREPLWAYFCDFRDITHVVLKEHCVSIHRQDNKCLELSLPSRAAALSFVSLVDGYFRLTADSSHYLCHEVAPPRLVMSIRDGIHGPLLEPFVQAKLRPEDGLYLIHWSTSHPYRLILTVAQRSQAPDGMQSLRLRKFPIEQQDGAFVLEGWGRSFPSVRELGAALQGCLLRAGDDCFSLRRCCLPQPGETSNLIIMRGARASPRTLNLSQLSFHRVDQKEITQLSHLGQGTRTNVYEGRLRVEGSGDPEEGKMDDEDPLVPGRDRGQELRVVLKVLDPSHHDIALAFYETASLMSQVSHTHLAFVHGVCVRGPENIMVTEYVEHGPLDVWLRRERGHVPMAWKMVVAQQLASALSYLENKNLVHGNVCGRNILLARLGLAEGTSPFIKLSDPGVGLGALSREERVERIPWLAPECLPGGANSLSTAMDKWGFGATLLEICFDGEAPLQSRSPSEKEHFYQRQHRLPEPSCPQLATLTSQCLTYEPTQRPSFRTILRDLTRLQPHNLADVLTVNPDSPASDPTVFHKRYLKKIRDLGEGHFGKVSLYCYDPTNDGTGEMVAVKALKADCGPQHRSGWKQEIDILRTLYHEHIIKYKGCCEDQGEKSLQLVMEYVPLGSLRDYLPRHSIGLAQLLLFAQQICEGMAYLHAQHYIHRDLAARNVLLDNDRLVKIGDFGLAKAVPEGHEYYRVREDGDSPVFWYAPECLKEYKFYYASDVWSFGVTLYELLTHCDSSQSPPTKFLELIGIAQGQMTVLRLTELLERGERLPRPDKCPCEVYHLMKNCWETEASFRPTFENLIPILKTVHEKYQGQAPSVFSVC

Consider `N#Cc1ccc(-c2nc3cc(C(N)=O)ccc3n2CCN)cc1`, for which the negative-log IC50 (pIC50) in data set [1] is 5.72; in data set [2], 5.54; in data set [3] it was 5.60; in data set [4] it was 5.59. In addition, the Ratio IC50 turned out to be 0.9 in the data set filed under Homo sapiens [5] and 0.7 in the data set listed under Homo sapiens [6].

`CC(C)c1ccc(-c2nc3cc(C(N)=O)ccc3n2CCN)cc1`: the negative-log IC50 (pIC50) was 5.72 in [1], 5.51 in data set [2], 5.57 in data set [3] and 5.23 in [4]. In addition, the Ratio IC50 in the data set filed under Homo sapiens [5] is 2; in the data set listed under Homo sapiens [6] it was 0.6.

With `NCCn1c(-c2ccc(C(F)(F)F)cc2)nc2cc(C(N)=O)ccc21`, the pIC50 was 5.68 in [1], 5.03 in data set [2], 5.49 in data set [3] and 5.32 in [4]. Besides, the results for the Ratio IC50 in the data set listed under Homo sapiens [5] and in the data set filed under Homo sapiens [6] were 0.5 and 0.2, respectively.

As to `NCCn1c(-c2ccncc2)nc2cc(C(N)=O)ccc21`, the negative logarithm of the IC50 (pIC50) in [1] was 4.98; in data set [2] it was 4.49; in data set [3] it was 5.24; in data set [4] it was 4.87. Also, the figures for the Ratio IC50 in the data set listed under Homo sapiens [5] and in the data set listed under Homo sapiens [6] were 0.4 and 0.3, respectively.

`NCCCn1c(CCN)nc2cc(C(N)=O)ccc21`: the pIC50 in [1] was 5.82; in data set [2], 5.21; in [3] it was 5.19; in data set [4] it was 5.66. Moreover, the results for the Ratio IC50 in the data set filed under Homo sapiens [5] and in the data set filed under Homo sapiens [6] were 0.4 and 0.2, respectively.

`CC[C@@](C)(Nc1ccnc(-c2c[nH]c3ncccc23)n1)C(=O)NCC(F)(F)F` [DECERNOTINIB] gave a negative logarithm of the IC50 (pIC50) in data set [7] of 7.89.

For `NCCn1c(-c2ccccc2)nc2cc(C(N)=O)ccc21`, the negative-log IC50 (pIC50) in data set [1] was 4.85; in [2], 4.94; in data set [3], 5.38; in [4], 5.55. Moreover, the Ratio IC50 is 0.2 in the data set listed under Homo sapiens [5] and 1 in the data set filed under Homo sapiens [6].

Regarding `NCCn1c(-c2cccnc2N)nc2cc(C(N)=O)ccc21`, the pIC50 in [1] is 5.72; in data set [2] it was 5.09; in data set [3], 5.37; in data set [4] it was 5.33. Besides, the Ratio IC50 came to 0.6 in the data set listed under Homo sapiens [5] and 0.2 in the data set listed under Homo sapiens [6].

Consider `NCCc1nc2cc(C(N)=O)ccc2n1CCN`, for which the pIC50 in [1] is 5.82; in data set [2], 7.00; in [3] it was 5.51; in data set [4], 5.54. Besides, the Ratio IC50 in the data set filed under Homo sapiens [5] came out at 29; in the data set filed under Homo sapiens [6] it was 15.

For `NCCn1c(-c2cncnc2)nc2cc(C(N)=O)ccc21`, the negative-log IC50 (pIC50) was 5.60 in [1], 5.47 in data set [2], 5.55 in [3] and 5.80 in [4]. The Ratio IC50 in the data set listed under Homo sapiens [5] was found to be 0.5; in the data set listed under Homo sapiens [6] it was 0.7.

Consider `NCCCn1c(-c2ccccc2)nc2cc(C(N)=O)ccc21`, for which the pIC50 in data set [1] was 5.74; in data set [2], 4.95; in data set [3], 5.57; in [4], 4.69. Further, the Ratio IC50 in the data set filed under Homo sapiens [5] was 2; in the data set listed under Homo sapiens [6], 0.2.

For the molecule `NCCn1c(-c2ccc(O)cc2)nc2cc(C(N)=O)ccc21`, the pIC50 in data set [1] was 5.62; in [2] it was 7.00; in data set [3] it was 5.49; in data set [4], 5.89. Further, the Ratio IC50 worked out at 11 in the data set filed under Homo sapiens [5] and 20 in the data set filed under Homo sapiens [6].

`NCCn1c(C2CCNCC2)nc2cc(C(N)=O)ccc21`: the inhibition entry in [8] and in data set [13] was “inactive” in each case. Moreover, the pIC50 is 3.12 in [9]; 5.90 in [1]; 5.24 in [10]; 7.30 in data set [2]; 5.43 in [3]; 3.36 in data set [14]. Moreover, the negative logarithm of the IC50 (pIC50) is 5.50 in data set [4] and 3.63 in data set [18]. The same molecule showed a clearance in data set [11] of 6.67 mL/min/kg. In data set [12], this molecule registered a bioavailability of 0.7%. Also, the half-life in data set [15] is 9.1 h. In addition, the Vd in data set [16] is 0.5 L/kg. The Papp in [17] was 0.1 ×10⁻⁶ cm/s. For the same molecule, the Ratio IC50 in the data set listed under Homo sapiens [5] was determined as 63; in the data set filed under Homo sapiens [6] it was 25.

`NCCn1c(-c2ccc(O)cc2O)nc2cc(C(N)=O)ccc21`: the negative-log IC50 (pIC50) was 5.54 in data set [1], 5.51 in data set [2], 5.43 in data set [3] and 5.60 in data set [4]. Besides, the Ratio IC50 turned out to be 0.8 in the data set listed under Homo sapiens [5] and 0.9 in the data set listed under Homo sapiens [6].

With `CC[C@@H]1CN(C(=O)NCC(F)(F)F)C[C@@H]1c1cnc2cnc3[nH]ccc3n12`, the Ratio IC50 in the data set listed under Homo sapiens [19] amounted to 74.

For `NCCn1c(C2CCCCC2)nc2cc(C(N)=O)ccc21`, the pIC50 in [1] is 5.60; in data set [2] it was 5.37; in data set [3], 5.48; in [4], 5.39. Besides, the Ratio IC50 in the data set filed under Homo sapiens [5] came to 1; in the data set listed under Homo sapiens [6] it was 0.6.

With `Cc1ccc(-c2nc3cc(C(N)=O)ccc3n2CCN)cc1`, the negative logarithm of the IC50 (pIC50) in [1] is 5.64; in [2] it was 5.43; in data set [3] it was 5.46; in data set [4] it was 5.59. The Ratio IC50 is 0.7 in the data set listed under Homo sapiens [5] and 0.6 in the data set listed under Homo sapiens [6].

In the case of `NCCCc1nc2cc(C(N)=O)ccc2n1CCN`, the pIC50 is 5.96 in data set [1], 5.66 in data set [2], 5.60 in data set [3] and 5.80 in [4]. In addition, the figures for the Ratio IC50 in the data set listed under Homo sapiens [5] and in the data set filed under Homo sapiens [6] were 0.7 and 0.5, respectively.

(Values after ChEMBL document CHEMBL3621116, “Benzimidazole Derivatives as Potent JAK1-Selective Inhibitors” (J Med Chem, 2015).)
